Test results: ChEMBL document CHEMBL1122116, “Antiparasitic agents. 5. Synthesis and anthelmintic activities of novel 2-heteroaromatic-substituted isothiocyanatobenzoxazoles and benzothiazoles” (J Med Chem, 1982)

Columns and labels:
[1] = test system: Rodentolepis nana; assay: Mouse oral clearance was measured against Hymenolepiasis nana.; assay type: functional; set-up: concentration or dose not given beside the values
In short: (§1)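 Mice experimentally infected with N. dubius (nematode) or H. nana (tapeworm) received the compound in the diet at 0.2%. Read-out is percent clearance of worms after oral dosing.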

[2] = test system: Ovis aries; assay: Percent reduction in fecal egg count was measured in sheep dosed at 25 mg/kg.; assay type: functional
[3] = test system: Heligmosomoides polygyrus; assay: Mouse oral clearance was measured against Nematospiroides dubius; assay type: functional; set-up: concentration or dose not given beside the values; in short: as §1
[4] = test system: Ovis aries; assay: Percent reduction in nematode fecal egg count was measured in sheep following 50 mg/kg p.o.; assay type: functional; conditions: route oral
[5] = test system: Heligmosomoides polygyrus; assay: Titration of anthelmintic activity against Nematospiroides dubius in mice at 0.2 concentration of diet.; assay type: ADME, organism-based; conditions: in vivo, po
In short: (§2)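 Titration in mice experimentally infected with N. dubius, with the compound mixed into the diet at a series of levels. Read-out is nematode clearance.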

[6] = test system: Heligmosomoides polygyrus; assay: Titration of anthelmintic activity against Nematospiroides dubius in mice at 0.025 concentration of diet.; assay type: ADME, organism-based; conditions: in vivo, po; in short: as §2
[7] = test system: Heligmosomoides polygyrus; assay: Titration of anthelmintic activity against Nematospiroides dubius in mice at 0.1 concentration of diet.; assay type: ADME, organism-based; conditions: in vivo, po; in short: as §2
[8] = test system: Heligmosomoides polygyrus; assay: Titration of anthelmintic activity against Nematospiroides dubius in mice at 0.0125 concentration of diet.; assay type: ADME, organism-based; conditions: in vivo, po; in short: as §2
[9] = test system: Ovis aries; assay: Percent reduction in fecal egg count was measured in sheep dosed at 58 mg/kg.; assay type: functional
[10] = test system: Ovis aries; assay: Percent reduction in fecal egg count was measured in sheep dosed at 100 mg/kg.; assay type: functional
[11] = test system: Ovis aries; assay: Percent reduction in fecal egg count was measured in sheep dosed at 50 mg/kg.; assay type: ADME, organism-based; set-up: dose 50 mg/kg; conditions: in vivo
[12] = test system: Heligmosomoides polygyrus; assay: Titration of anthelmintic activity against Nematospiroides dubius in mice at 0.05 concentration of diet.; assay type: ADME, organism-based; conditions: in vivo, po; in short: as §2
[13] = test system: Ovis aries; assay: Percent reduction in fecal egg count was measured in sheep dosed at 44 mg/kg.; assay type: functional

Row | SMILES | Activity [1] [%] | Activity [3] [%] | Reduction [4] [%] | also measured
1 | Cc1cc2oc(-c3cccnc3)nc2cc1N=C=S | 0 | 99 |  | Reduction [2]: 0%
2 | S=C=Nc1ccc2oc(-c3ccc(Cl)nc3)nc2c1 | 0 | 0 | 97 | 
3 | S=C=Nc1ccc2oc(-c3ccccc3)nc2c1 | 0 | 60 | 57 | 
4 | S=C=Nc1ccc2[nH]c(-c3ccccn3)nc2c1 | 100 | 0 | 100 | 
5 | Cc1cc2oc(-c3ccccn3)nc2cc1N=C=S | 0 | 0 | 90 | 
6 | S=C=Nc1ccnc(-c2nc3ccccc3o2)c1 | 0 | 0 | 10 | 
7 | S=C=Nc1cc(Cl)c2oc(-c3ccc(Cl)nc3)nc2c1 | 0 | 0 |  | 
8 | S=C=Nc1cc(Cl)c2oc(-c3cccs3)nc2c1 | 0 | 0 |  | 
9 | S=C=Nc1ccc2sc(-c3cccnc3)nc2c1 | 0 | 58 |  | 
10 | c1ccc2[nH]c(-c3cscn3)nc2c1 [THIABENDAZOLE] |  |  |  | Activity [5]: 96%; Activity [6]: 47%; Activity [7]: 89%; Activity [8]: 40%
11 | S=C=Nc1ccc2oc(-c3ccc(CN4CCOCC4)o3)nc2c1 | 0 | 0 |  | 
12 | CCN(CC)Cc1ccc(-c2nc3cc(N=C=S)ccc3o2)s1.Cl | 0 | 0 |  | 
13 | S=C=Nc1ccc2sc(-c3ccccn3)nc2c1 | 50 | 20 |  | Reduction [9]: 36%
14 | COc1cc2sc(-c3cccnc3)nc2cc1N=C=S | 0 | 5 | 40 | 
15 | Cn1cccc1-c1nc2cc(N=C=S)cc(Cl)c2o1 | 0 | 0 |  | 
16 | CN(C)c1ccc(-c2nc3cc(N=C=S)ccc3o2)cn1.CN(C)c1ccc(-c2nc3ccc(N=C=S)cc3o2)cn1 | 0 | 0 |  | 
17 | Cc1ccc(-c2nc3cc(N=C=S)ccc3o2)o1 | 66 | 100 |  | Reduction [10]: 97%
18 | S=C=Nc1ccc2oc(-c3sccc3CN3CCOCC3)nc2c1 | 0 | 0 |  | 
19 | S=C=Nc1ccc2oc(-c3ccncc3)nc2c1 | 0 | 0 | 40 | 
20 | S=C=Nc1ccc2oc(-c3cccnc3)nc2c1 |  |  |  | Reduction [11]: 69%

Row | SMILES | Activity [1] [%] | Activity [3] [%] | Reduction [4] [%] | also measured
21 | S=C=Nc1ccc2nc(-c3cnccn3)oc2c1.S=C=Nc1ccc2oc(-c3cnccn3)nc2c1 |  | 0 | 93 | 
22 | S=C=Nc1ccc2oc(-c3ccco3)nc2c1 | 0 | 100 |  | Activity [5]: 100%; Activity [12]: 39%; Activity [6]: 0%; Reduction [10]: 97%; Activity [7]: 88%; Activity [8]: 0%
23 | S=C=Nc1ccc2nc(-c3cccnc3)oc2c1 | 0 | 46 | 78 | 
24 | S=C=Nc1ccc2nc(-c3cccnc3)sc2c1.S=C=Nc1ccc2sc(-c3cccnc3)nc2c1 | 100 | 99 | 99 | 
25 | CN1CCN(Cc2ccc(-c3nc4cc(N=C=S)ccc4o3)s2)CC1 | 0 | 0 |  | 
26 | Cc1ccsc1-c1nc2cc(N=C=S)ccc2o1 | 0 | 78 |  | 
27 | Cc1ccc(-c2nc3cc(N=C=S)ccc3o2)s1 | 33 | 0 |  | 
28 | S=C=Nc1ccc2oc(-c3ccc(CN4CCOCC4)s3)nc2c1 | 66 | 0 |  | 
29 | S=C=Nc1ccc2oc(-c3cccs3)nc2c1 | 0 | 98 |  | 
30 | Cc1cc2nc(-c3cccnc3)oc2cc1N=C=S | 0 | 0 |  | Reduction [13]: 99%
31 | S=C=Nc1ccc2nc(-c3ccccn3)oc2c1.S=C=Nc1ccc2oc(-c3ccccn3)nc2c1 | 50 | 0 | 35 | 
32 | Cn1cccc1-c1nc2cc(N=C=S)ccc2o1 | 25 | 100 | 34 | Activity [5]: 100%; Activity [12]: 45%; Activity [6]: 25%; Activity [7]: 81%; Activity [8]: 0%
33 | S=C=Nc1ccc2sc(-c3cccs3)nc2c1 | 0 | 61 | 57 | 
34 | S=C=Nc1ccc2nc(-c3cccnc3)oc2c1.S=C=Nc1ccc2oc(-c3cccnc3)nc2c1 |  |  |  | Reduction [2]: 94%
35 | CN1CCN(c2ccc(-c3nc4cc(N=C=S)ccc4o3)cn2)CC1 | 0 | 0 | 0 | 
36 | S=C=Nc1cc(Cl)c2oc(-c3cccnc3)nc2c1 | 0 | 0 | 0 | 
37 | S=C=Nc1ccc2nc(-c3cccs3)oc2c1 | 0 | 0 |  | 
38 | S=C=Nc1ccc2nc(-c3ccccn3)sc2c1 | 75 | 0 | 65 | 
39 | S=C=Nc1ccc2nc(-c3ccc(N4CCOCC4)nc3)oc2c1.S=C=Nc1ccc2oc(-c3ccc(N4CCOCC4)nc3)nc2c1 | 0 | 0 | 27 | 
